Data on 10 molecules can be found in ChEMBL document CHEMBL1641520, “Design, synthesis, and biological evaluation of novel water-soluble N-mustards as potential anticancer agents” (Bioorg Med Chem, 2011).

The test system of assay [1] is CCRF-CEM. Kind of assay: Cytotoxicity against human CCRF-CEM cells after 72 hrs by XTT assay. Type of assay: functional, cell-based. Summed up: (§1)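 CCRF-CEM leukemia cells and their taxol- or vinblastine-resistant sublines given compound for 72 h. XTT read-out: after phenazine methosulfate–XTT, 6 h at 37 °C, absorbance at 450 and 630 nm. IC50 from median-effect analysis of dose-effect data at six or seven concentrations.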
(Tetrazolium dyes change colour on reduction, which living cells bring about.)

Assay [2] concerns CCRF-CEM. Kind of assay: Cytotoxicity against taxol-resistant human CCRF-CEM cells after 72 hrs by XTT assay. Type of assay: functional, cell-based. An outline of the steps:
as §1

Assay [3] concerns CCRF-CEM. In words: Cytotoxicity against vinblastine-resistant human CCRF-CEM cells after 72 hrs by XTT assay. Type of assay: functional, cell-based. An outline of the steps: as §1
Assay [4] has as its system CCRF-CEM. Kind of assay: Selectivity ratio of IC50 for taxol-resistant human CCRF-CEM cells to IC50 for human CCRF-CEM cells. Type of assay: functional.
The subject of assay [5] is CCRF-CEM. Kind of assay: Selectivity ratio of IC50 for vinblastine-resistant human CCRF-CEM cells to IC50 for human CCRF-CEM cells. Type of assay: functional.
Assay [6] is described as follows: Cytotoxicity against human H1299 cells after 72 hrs by alamar blue assay. Type of assay: functional, cell-based. Particulars: NCI-H1299, 72 h. Summed up:
(§2)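 H1299, PC3, CL1-0, CL1-5 and MCF-7 cells exposed to compound for 72 h. Alamar blue added, then 6 h at 37 °C; absorbance at 570 and 600 nm. IC50 from median-effect analysis of dose-effect data at six or seven concentrations.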

Assay [7] can be described thus: Cytotoxicity against human CL1-5 cells after 72 hrs by alamar blue assay. Type of assay: functional, cell-based. Particulars: CL1-5, 72 h. Summed up: as §2
The next assay has as its system PC-3. In words: Cytotoxicity against human PC3 cells after 72 hrs by alamar blue assay. Type of assay: functional, cell-based. The following applies: PC-3, 72 h. Summed up:
as §2
In general terms: Resazurin is reduced to fluorescent resorufin, in cell work by metabolically active cells.

The subject of the next assay is HCT-116. In words: Cytotoxicity against human HCT116 cells after 72 hrs by SRB assay. Type of assay: functional, cell-based. The following applies: HCT-116, 72 h. An outline of the steps:
(§3)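 MX-1 breast and HCT-116 colon carcinoma cells exposed to compound for 72 h; growth measured by sulforhodamine B assay. IC50 from median-effect analysis of dose-effect data at six or seven concentrations.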
(Sulforhodamine B stains cellular protein and so reports cell mass.)

The subject of the next assay is MX1. In words: Cytotoxicity against human MX1 cells after 72 hrs by SRB assay. Type of assay: functional, cell-based. The following applies: MX1, 72 h. An outline of the steps:
as §3

The test system of a further assay is MCF7. Kind of assay: Cytotoxicity against human MCF7 cells after 72 hrs by alamar blue assay. Type of assay: functional, cell-based. Particulars: MCF7, 72 h. An outline of the steps: as §2
The test system of the next assay is Nucleic Acid. In words: Binding affinity to Escherichia coli plasmid EGFP-N1 DNA at 1 to 10 uM after 22 hrs by alkaline agarose gel shift assay. Type of assay: nucleic-acid assay. Summed up: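 Purified pEGFP-N1 plasmid DNA (1500 ng) incubated with compound (1–20 µM) in 3 mM NaCl/1 mM sodium phosphate pH 7.4/1 mM EDTA for 2 h at 37 °C. Linearized with BamHI, ethanol-precipitated, denatured in 0.5 N NaOH-10 mM EDTA. Run on 0.8% alkaline agarose gel at 4 °C, 18 V for 22 h. Ethidium bromide stain; cross-linked double-stranded DNA scored against single-stranded DNA.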

A short description of assay [8]: Cytotoxicity against human CL1-0 cells after 72 hrs by alamar blue assay. Type of assay: functional, cell-based. Particulars: CL1-0, 72 h. An outline of the steps:
as §2

pIC50: −log10 of the molar value. The source made the active and inactive calls. No cut-off for these calls is given here.

The term pIC50 denotes the IC50 on a negative log10 scale, so that one unit is a factor of ten. A lower pIC50 goes with a high IC50.

For the molecule `O=C(Nc1ccc(N(CCCl)CCCl)cc1)Nc1cccc(OCCN2CCCC2)c1`, the negative-log IC50 (pIC50) in the assay on CCRF-CEM [1] was 6.46; in the assay with CCRF-CEM [2] it was 5.92; in the assay with CCRF-CEM [3] it was 5.38. The figures for the “Ratio IC50” value in the assay with CCRF-CEM [4] and in the assay with CCRF-CEM [5] were 3.5 and 12.1, respectively.

With `CN(C)CCCOc1ccc(NC(=O)Nc2ccc(N(CCCl)CCCl)cc2)cc1.Cl`, the pIC50 with CCRF-CEM [1] is 6.92; in the assay on CCRF-CEM [2], 5.87; in the assay on CCRF-CEM [3], 5.90; in [6], 5.01; in assay [7] it was 5.29; with PC-3, 6.03. The negative-log IC50 (pIC50) in the assay on HCT-116 was 6.54; in the assay with MX1, 6.59; in the assay with MCF7 it was 5.88; in assay [8], 5.15. The “Ratio IC50” value amounted to 11.8 in the assay on CCRF-CEM [4] and 10.9 in the assay with CCRF-CEM [5]. Further, the outcome in the assay on Nucleic Acid was Active.

Regarding `CC[C@]1(O)C[C@@H]2CN(CCc3c([nH]c4ccccc34)[C@@](C(=O)OC)(c3cc4c(cc3OC)N(C)[C@H]3[C@@](O)(C(=O)OC)[C@H](OC(C)=O)[C@]5(CC)C=CCN6CC[C@]43[C@@H]65)C2)C1` [VINBLASTINE], the figures for the pIC50 in the assay on CCRF-CEM [1] and with CCRF-CEM [2] were 9.15 and 7.10, respectively. Besides, the figures for the “Ratio IC50” value in the assay with CCRF-CEM [4] and in the assay with CCRF-CEM [5] were 106.2 and 679.5, respectively.

As for `Cl.O=C(Nc1ccc(C(=O)NCCN2CCCCC2)cc1)Nc1ccc(N(CCCl)CCCl)cc1`, the negative logarithm of the IC50 (pIC50) with CCRF-CEM [1] is 6.44; with CCRF-CEM [2], 4.82; with CCRF-CEM [3] it was 4.61; with HCT-116, 6.04; with MX1, 5.36. Besides, the “Ratio IC50” value in the assay on CCRF-CEM [4] was 41.8; in the assay with CCRF-CEM [5], 67.8.

On to `Cl.O=C(Nc1ccc(OCCN2CCCC2)cc1)Nc1ccc(N(CCCl)CCCl)cc1`, for which the pIC50 in the assay with CCRF-CEM [1] was 6.85; with CCRF-CEM [2], 5.80; in the assay on CCRF-CEM [3], 5.69; in [6] it was 5.65; in assay [7], 5.23; in the assay on PC-3, 5.75. For the same molecule, the pIC50 is 6.15 in the assay with HCT-116, 6.31 with MX1, 5.74 with MCF7 and 5.52 in assay [8]. Also, the “Ratio IC50” value is on record as 11.5 in the assay on CCRF-CEM [4] and 15 with CCRF-CEM [5].

On to `CN(C)CCOc1cccc(NC(=O)Nc2ccc(N(CCCl)CCCl)cc2)c1`, for which the negative-log IC50 (pIC50) in the assay with CCRF-CEM [1] was 5.88; in the assay on CCRF-CEM [2], 6.09; in the assay with CCRF-CEM [3] it was 5.83. In addition, the “Ratio IC50” value is reported as 0.6 in the assay with CCRF-CEM [4] and 1.1 in the assay with CCRF-CEM [5].

For the molecule `O=C(Nc1ccc(N(CCCl)CCCl)cc1)Nc1cccc(OCCN2CCOCC2)c1`, the negative-log IC50 (pIC50) was 6.39 with CCRF-CEM [1], 6.14 in the assay with CCRF-CEM [2] and 5.95 in the assay with CCRF-CEM [3]. Moreover, the “Ratio IC50” value with CCRF-CEM [4] is reported as 1.8; in the assay with CCRF-CEM [5], 2.8.

Take `CN(C)CCOc1ccc(NC(=O)Nc2ccc(N(CCCl)CCCl)cc2)cc1.Cl`: the pIC50 was 7.00 in the assay on CCRF-CEM [1]; 5.82 in the assay with CCRF-CEM [2]; 5.92 in the assay with CCRF-CEM [3]; 5.36 in assay [6]; 5.52 in [7]; 5.78 with PC-3. Also, the pIC50 in the assay on HCT-116 was 6.57; in the assay with MX1, 6.55; in the assay on MCF7 it was 5.90; in [8], 5.39. Moreover, the “Ratio IC50” value in the assay on CCRF-CEM [4] was 7.6; in the assay with CCRF-CEM [5], 6.02.

For `Cl.O=C(Nc1ccc(N(CCCl)CCCl)cc1)Nc1cccc(C(=O)NCCN2CCCC2)c1`, the negative-log IC50 (pIC50) is 6.47 in the assay with CCRF-CEM [1]; 4.60 in the assay on CCRF-CEM [2]; 4.44 with CCRF-CEM [3]; 6.33 in the assay with HCT-116; 5.66 with MX1. Besides, the entries for the “Ratio IC50” value with CCRF-CEM [4] and in the assay on CCRF-CEM [5] were 73.7 and 106.9, respectively.

`Cl.O=C(Nc1ccc(N(CCCl)CCCl)cc1)Nc1cccc(C(=O)N2CCC(N3CCCCC3)CC2)c1`: the pIC50 with CCRF-CEM [1] is 6.55; with CCRF-CEM [2], 4.91; in the assay with CCRF-CEM [3] it was 4.70; in assay [6], 4.94; in assay [7], 5.09; with PC-3 it was 5.50. The pIC50 with HCT-116 was 6.09; with MX1, 5.65; in the assay with MCF7, 5.51; in assay [8], 5.21. For the same molecule, the “Ratio IC50” value in the assay with CCRF-CEM [4] is recorded as 43.5; in the assay on CCRF-CEM [5], 71.6.
